Data set [1] has as its system BV-2. Briefly: Inhibition of NADPH oxidase-dependent reactive oxygen species production in mouse BV2 cells.
In data set [2] the test system is CD4+ve Th. Briefly: Inhibition of PMA plus ionomycin-induced IL2 production in human CD4+ Th cells measured as mean channel fluorescence at 25 uM. Type of data set: functional. Summed up:
(§1)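 Human leukocytes were stimulated with PMA plus ionomycin. IL-2 (CD4+ Th cells) and IFN-γ (CD8+ cells) were measured by intracellular cytokine staining and read as mean channel fluorescence. Significance was tested against activator alone (P<0.05).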

Data set [3] has as its system BV-2. The data set is described as follows: Inhibition of LPS-induced TNFalpha production in mouse BV2 cells measured as mean channel fluorescence at 5 uM.
Data set [4] relates to BV-2. The data set is described as follows: Inhibition of LPS-induced TNFalpha production in mouse BV2 cells measured as mean channel fluorescence at 25 uM.
Data set [5] in a line: Inhibition of PMA-induced ROS production in human leukocytes at 25 uM. The data set is classed as functional. As to conditions: Leukocyte.
Data set [6] is described as follows: Cytotoxicity against microglial cells at 10 uM. The settings on record: mouse, microglia.
The nature of data set [7]: Inhibition of PMA plus ionomycin-induced IFN-gamma production in human CD8+ leukocytes measured as mean channel fluorescence at 5 uM. Type of data set: functional. The gist of the method:
as §1

Data set [8] is described as follows: Cytotoxicity against microglial cells at 5 uM. The settings on record: mouse, microglia.
Data set [9] deals with BV-2. Briefly: Inhibition of NOS-dependent nitric oxide production in mouse BV2 cells. Type of data set: functional, cell-based. The gist of the method: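 Murine BV2 microglial cells. NOX activity was read as ROS production and NOS activity as NO production. DPI (NOX inhibitor) and L-NAME (NOS inhibitor) served as positive controls. IC50 is the mean ± SEM of 5–6 experiments on different days with cells from different passages.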

Data set [10] is described as follows: Inhibition of fMLP-induced ROS production in human leukocytes at 25 uM. The data set is classed as functional. The settings on record: Leukocyte.
For data set [11], the system named is CD4+ve Th. The data set is described as follows: Inhibition of PMA plus ionomycin-induced IL2 production in human CD4+ Th cells measured as mean channel fluorescence at 5 uM. Type of data set: functional. The gist of the method:
as §1

A short description of data set [12]: Inhibition of PMA plus ionomycin-induced IFN-gamma production in human CD8+ leukocytes measured as mean channel fluorescence at 25 uM. The data set is classed as functional. The gist of the method: as §1
Data set [13] can be described thus: Cytotoxicity against microglial cells at 25 uM. As to conditions: mouse, microglia.
Data set [14] can be described thus: DPPH radical scavenging activity. The data set is classed as functional. On the technique in general: The DPPH test is a chemical assay of radical scavenging.
Data set [15] is described as follows: Inhibition of fMLP-induced ROS production in human mononuclear leukocytes. The data set is classed as functional, cell-based. Summed up:
(§2)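 Peripheral human neutrophils (PMN) or mononuclear cells (MNC) were stimulated with PMA (a PKC activator) or fMLP to induce ROS. IC50 is the mean ± SEM of 3–5 experiments on different days with cells from different donors.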

Data set [16] is described as follows: Inhibition of fMLP-induced ROS production in human PMN. Type of data set: functional. Summed up:
as §2

Data set [17] is described as follows: Inhibition of PMA-induced ROS production in human PMN. Type of data set: functional. The gist of the method: as §2
Data set [18] in a line: Inhibition of PMA-induced ROS production in human mononuclear leukocytes. Type of data set: functional, cell-based. Summed up:
as §2

Data set [19] addresses T1, Protein kinase C (PKC) (Homo sapiens) (UniProt O94806+P41743+P17252+P05129+Q05655+P05771+Q05513+Q02156+P24723+Q15139+Q04759). Briefly: Inhibition of PKC in human peripheral leucocytes at 5 uM by ELISA. The data set is classed as cell-based. The gist of the method:
(§3)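 Protein kinase activity in human leukocytes is expressed as % inhibition relative to drug-free samples (taken as 100%). Values are the mean ± SEM of 3 experiments on different days with cells from different donors.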

Data set [20] addresses T1, Protein kinase C (PKC) (Homo sapiens). The data set is described as follows: Inhibition of PKC at 25 uM by ELISA. The data set is classed as protein assay. Summed up:
as §3

The nature of data set [21]: Inhibition of fMLP-induced calcium mobilisation in human peripheral leukocytes at 25 uM. The data set is classed as functional. Summed up:
(§4)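 Human leukocytes were preloaded with Fura-2, and intracellular Ca2+ rise was followed after fMLP stimulation. Inhibition is expressed as % of the calcium increment in drug-free samples (taken as 100%). Values are the mean ± SEM of 3 experiments on different days with different donors.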
A general note: Calcium assays in cells follow changes in intracellular calcium, usually with a dye or a luminescent sensor.

The nature of data set [22]: Inhibition of fMLP-induced calcium mobilisation in human peripheral leukocytes at 5 uM. Type of data set: functional. The gist of the method:
as §4

What is called IC50 is the concentration that gives 50% inhibition. A higher IC50 goes with weaker potency. On to `c1ccc2c(c1)[I+]c1ccccc1-2` [DIPHENYLENEIODONIUM], for which, in the data set with BV-2 [1], the IC50 is 10.2 µM.
One may read the inhibition as the change of the read-out against control, counted positive when it falls. In the case of `COc1cc(CCCc2c(OC)cc(OCc3ccccc3)c(OC)c2OC)ccc1OCc1ccccc1`, the Activity came out at 102 with CD4+ve Th [2]; 164 with BV-2 [3]; 154 in the data set on BV-2 [4]; 8.9% in [6]; 59 in data set [7]; 14.6% in data set [8]. The Activity with CD4+ve Th [11] was 100; in data set [12], 65; in data set [13], 9.6%. Moreover, the inhibition at 25 µM turned out to be 20% in data set [5] and 37% in data set [10]. The IC50 in the data set with BV-2 [9] stood at 20 µM.
As for `COc1cc(C/C=C/c2c(OC)cc(OCc3ccccc3)c(OC)c2OC)ccc1OCc1ccccc1`, the Activity with CD4+ve Th [2] was 103; in the data set with BV-2 [3], 164; in the data set on BV-2 [4] it was 155; in data set [6], 8.1%; in [7], 60; in data set [8], 8.6%. In addition, the Activity in the data set on CD4+ve Th [11] is listed as 101; in data set [12], 65; in data set [13], 10%. Further, the inhibition at 25 µM came out at 20% in data set [5] and 37% in [10]. For the same molecule, in the data set on BV-2 [9], the IC50 amounted to 19 µM.
Turning to `Cc1c(C)c2c(c(C)c1O)CCC(C)(C(=O)O)O2` (stereo unspecified) [TROLOX], the IC50 in [14] worked out at 40.5 µM.
Take `O=c1c(O)c(-c2ccc(O)c(O)c2)oc2cc(O)cc(O)c12` [QUERCETIN]: the IC50 in data set [15] was determined as 4 µM; in data set [16], 2.5 µM; in data set [17], 5.5 µM; in data set [18], 3.1 µM.
In the case of `COc1cc(CCCc2c(OC)cc(O)c(OC)c2OC)ccc1O` [VISCOLIN], the Activity in the data set on CD4+ve Th [2] came to 112; in the data set with BV-2 [3], 155; with BV-2 [4], 121; in data set [6], 8.9%; in [7], 72; in data set [8] it was 9.6%. Further, the Activity is reported as 99 with CD4+ve Th [11], 67 in [12] and 14.6% in [13]. The IC50 in the data set on BV-2 [1] was 29.2 µM; in [14], 49.2 µM; in [15], 2.5 µM; in data set [16] it was 1.4 µM; in the data set on BV-2 [9], 24 µM; in [17], 12 µM. In data set [18], this molecule displayed an IC50 of 8.3 µM. The inhibition in [19] was found to be 34.4%; in [20] it was 48.8%. Further, the inhibition at 25 µM in [21] stood at 53.5%. Further, the inhibition at 5 µM in data set [22] stood at 36.7%.
For `COC(=O)[C@@H](N)CCCNC(=N)N[N+](=O)[O-]` [L-NAME], the 50% inhibitory concentration (IC50) in the data set on BV-2 [9] was determined as 36 µM.

(Values after ChEMBL document CHEMBL1146177, “Total synthesis and biological evaluation of viscolin, a 1,3-diphenylpropane as a novel potent anti-inflammatory agent” (Bioorg Med Chem Lett, 2006).)
